From ChEMBL document CHEMBL1629526, “4-[1-(Substituted aryl/alkyl carbonyl)-benzoimidazol-2-yl]-benzenesulfonic acids: synthesis, antimicrobial activity, QSAR studies, and antiviral evaluation” (Eur J Med Chem, 2010)
Values after ≈ are worked out from the molar mass of the structure shown.

Legend:
Staphylococcus aureus = experiment: Antimicrobial activity against Staphylococcus aureus after 24 hrs by tube dilution method; type: functional
Bacillus subtilis = experiment: Antimicrobial activity against Bacillus subtilis after 24 hrs by tube dilution method; type: functional
Procedure, shortened: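 Serial dilutions in double-strength nutrient broth (I.P.) with ciprofloxacin as reference, tube dilution, incubated 37 °C for 24 h. MIC is the lowest concentration that inhibited growth.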

Escherichia coli = experiment: Antimicrobial activity against Escherichia coli after 24 hrs by tube dilution method; type: functional
Candida albicans = experiment: Antimicrobial activity against Candida albicans after 48 hrs by tube dilution method; type: functional
Aspergillus niger = experiment: Antimicrobial activity against Aspergillus niger after 7 days by tube dilution method; type: functional; conditions: 168 h
[1] = Cytotoxicity against cat CRFK cells assessed as cell viability by MTS assay; type: cell-based, Felis catus; conditions: crfk
Procedure, shortened: (§1)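 Uninfected cultures were run in parallel with the antiviral assays. Viability was read by colorimetric formazan MTS assay.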

Felid alphaherpesvirus 1 = experiment: Antiviral activity against Feline herpesvirus 1 infected in cat CRFK cells assessed as inhibition of virus induced cytopathicity after 2 to 4 days by MTS assay; type: functional, organism-based; conditions: Felid alphaherpesvirus 1, CRFK
Feline coronavirus = experiment: Antiviral activity against Feline coronavirus infected in cat CRFK cells assessed as inhibition of virus induced cytopathicity after 2 to 4 days by MTS assay; type: functional, organism-based; conditions: Alphacoronavirus 1, CRFK
[2] = Cytotoxicity against human HEL cells assessed as altered cell morphology; type: cell-based
Procedure, shortened: (§2)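 Uninfected cell cultures run alongside the antiviral assays, exposed to serial compound dilutions and incubated at 37 °C for 2–4 days. Toxicity was scored microscopically and reported as the minimum cytotoxic concentration (MCC), the lowest concentration causing a detectable change in normal cell morphology.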

Human alphaherpesvirus 1 [3] = experiment: Antiviral activity against Herpes simplex virus 1 KOS infected in HEL cells assessed as inhibition of virus induced cytopathicity after 2 to 4 days by MTS assay; type: functional, organism-based; conditions: Human alphaherpesvirus 1, KOS
Human alphaherpesvirus 2 = experiment: Antiviral activity against Herpes simplex virus 2 G infected in HEL cells assessed as inhibition of virus induced cytopathicity after 2 to 4 days by MTS assay; type: functional, organism-based; conditions: Human alphaherpesvirus 2, strain G
Vaccinia virus = experiment: Antiviral activity against Vaccinia virus infected in HEL cells assessed as inhibition of virus induced cytopathicity after 2 to 4 days by MTS assay; type: functional, organism-based; conditions: Orthopoxvirus vaccinia
[4] = test system: Vesicular stomatitis virus; experiment: Antiviral activity against Vesicular stomatitis virus infected in HEL cells assessed as inhibition of virus induced cytopathicity after 2 to 4 days by MTS assay; type: functional, organism-based
Human alphaherpesvirus 1 [5] = experiment: Antiviral activity against thymidine kinase deficient acyclovir-resistant Herpes simplex virus 1 KOS infected in HEL cells assessed as inhibition of virus induced cytopathicity after 2 to 4 days by MTS assay; type: functional, organism-based; conditions: Human alphaherpesvirus 1, KOS
HeLa = experiment: Cytotoxicity against human HeLa cells assessed as cell viability by MTS assay; type: cell-based; conditions: hela; procedure, shortened: as §1
[6] = Cytotoxicity against human HeLa cells assessed as altered cell morphology; type: cell-based; procedure, shortened: as §2
[7] = test system: Vesicular stomatitis virus; experiment: Antiviral activity against Vesicular stomatitis virus infected in human HeLa cells assessed as inhibition of virus induced cytopathicity by visual scoring of CPE; type: functional, organism-based
[8] = test system: Vesicular stomatitis virus; experiment: Antiviral activity against Vesicular stomatitis virus infected in human HeLa cells assessed as inhibition of virus induced cytopathicity after 2 to 4 days by MTS assay; type: functional, organism-based
Coxsackievirus B4 [9] = experiment: Antiviral activity against coxsackievirus B4 infected in human HeLa cells assessed as inhibition of virus induced cytopathicity by visual scoring of CPE; type: functional, organism-based; conditions: Enterovirus B
Coxsackievirus B4 [10] = experiment: Antiviral activity against coxsackievirus B4 infected in human HeLa cells assessed as inhibition of virus induced cytopathicity after 2 to 4 days by MTS assay; type: functional, organism-based; conditions: Enterovirus B
[11] = test system: Respiratory syncytial virus; experiment: Antiviral activity against Respiratory syncytial virus infected in human HeLa cells assessed as inhibition of virus induced cytopathicity by visual scoring of CPE; type: functional, organism-based
[12] = test system: Respiratory syncytial virus; experiment: Antiviral activity against Respiratory syncytial virus infected in human HeLa cells assessed as inhibition of virus induced cytopathicity after 2 to 4 days by MTS assay; type: functional, organism-based
MDCK = experiment: Cytotoxicity against MDCK cells assessed as cell viability by MTS assay; type: cell-based, Canis lupus familiaris; conditions: dog, mdck; procedure, shortened: as §1
[13] = Cytotoxicity against MDCK cells assessed as altered cell morphology; type: cell-based, Canis lupus familiaris; conditions: dog; procedure, shortened: as §2
Influenza A virus [14] = experiment: Antiviral activity against Influenza A H1N1 virus subtype infected in MDCK cells assessed as inhibition of virus induced cytopathicity by visual scoring of CPE; type: functional, organism-based
Influenza A virus [15] = experiment: Antiviral activity against Influenza A H1N1 virus subtype infected in MDCK cells assessed as inhibition of virus induced cytopathicity after 2 to 4 days by MTS assay; type: functional, organism-based
Influenza A virus [16] = experiment: Antiviral activity against Influenza A H3N2 virus subtype infected in MDCK cells assessed as inhibition of virus induced cytopathicity by visual scoring of CPE; type: functional, organism-based
Influenza A virus [17] = experiment: Antiviral activity against Influenza A H3N2 virus subtype infected in MDCK cells assessed as inhibition of virus induced cytopathicity after 2 to 4 days by MTS assay; type: functional, organism-based
Influenza B virus [18] = experiment: Antiviral activity against Influenza B virus infected in MDCK cells assessed as inhibition of virus induced cytopathicity by visual scoring of CPE; type: functional, organism-based
Influenza B virus [19] = experiment: Antiviral activity against Influenza B virus infected in MDCK cells assessed as inhibition of virus induced cytopathicity after 2 to 4 days by MTS assay; type: functional, organism-based
[20] = Cytotoxicity against african green monkey Vero cells assessed as altered cell morphology; type: cell-based; conditions: chlorocebus sabaeus; procedure, shortened: as §2
Human respirovirus 3 = experiment: Antiviral activity against parainfluenza-3 virus infected in african green monkey Vero cells assessed as inhibition of virus induced cytopathicity after 2 to 4 days by MTS assay; type: functional, organism-based; conditions: Human respirovirus 3, Vero
[21] = test system: Mammalian orthoreovirus 1; experiment: Antiviral activity against Reovirus 1 virus infected in african green monkey Vero cells assessed as inhibition of virus induced cytopathicity after 2 to 4 days by MTS assay; type: functional, organism-based; conditions: Mammalian orthoreovirus 1, Vero
Sindbis virus = experiment: Antiviral activity against Sindbis virus infected in african green monkey Vero cells assessed as inhibition of virus induced cytopathicity after 2 to 4 days by MTS assay; type: functional, organism-based
Coxsackievirus B4 [22] = experiment: Antiviral activity against Coxsackie virus B4 infected in african green monkey Vero cells assessed as inhibition of virus induced cytopathicity after 2 to 4 days by MTS assay; type: functional, organism-based; conditions: Enterovirus B
Punta Toro virus = experiment: Antiviral activity against Punta Toro virus infected in african green monkey Vero cells assessed as inhibition of virus induced cytopathicity after 2 to 4 days by MTS assay; type: functional, organism-based

Nc1ccccc1C(=O)n1c(-c2ccc(S(=O)(=O)O)cc2)nc2ccccc21
MBC (Staphylococcus aureus): 50 mg/L (≈ 127 µM)
MBC (Bacillus subtilis): > 50 mg/L
MBC (Escherichia coli): 1.56 mg/L (≈ 3.97 µM)
MFC (Candida albicans): 50 mg/L (≈ 127 µM)
MFC (Aspergillus niger): > 50 mg/L
CC50 [1]: 11 mg/L (≈ 28 µM)
EC50 (Felid alphaherpesvirus 1): > 4 mg/L
EC50 (Feline coronavirus): > 4 mg/L
MCC [2]: > 100 µg/mL
EC50 (Human alphaherpesvirus 1 [3]): > 100 mg/L
EC50 (Human alphaherpesvirus 2): > 100 mg/L
EC50 (Vaccinia virus): > 100 mg/L
EC50 [4]: > 100 mg/L
EC50 (Human alphaherpesvirus 1 [5]): > 100 mg/L
CC50 (HeLa): > 100 mg/L
MCC [6]: ≥ 20 µg/mL
EC50 [7]: > 20 mg/L
EC50 [8]: > 20 mg/L
EC50 (Coxsackievirus B4 [9]): > 20 mg/L
EC50 (Coxsackievirus B4 [10]): > 20 mg/L
EC50 [11]: > 20 mg/L
EC50 [12]: > 20 mg/L
CC50 (MDCK): 4.1 mg/L (≈ 10.4 µM)
MCC [13]: ≥ 4 µg/mL
EC50 (Influenza A virus [14]): > 4 mg/L
EC50 (Influenza A virus [15]): > 4 mg/L
EC50 (Influenza A virus [16]): > 4 mg/L
EC50 (Influenza A virus [17]): > 4 mg/L
EC50 (Influenza B virus [18]): > 4 mg/L
EC50 (Influenza B virus [19]): > 4 mg/L
MCC [20]: 20 µg/mL
EC50 (Human respirovirus 3): > 4 mg/L
EC50 [21]: > 4 mg/L
EC50 (Sindbis virus): > 4 mg/L
EC50 (Coxsackievirus B4 [22]): > 4 mg/L
EC50 (Punta Toro virus): > 4 mg/L

C=CC(=O)n1c(-c2ccc(S(=O)(=O)O)cc2)nc2ccccc21
MBC (Staphylococcus aureus): 6.25 mg/L (≈ 19 µM)
MBC (Bacillus subtilis): 12.5 mg/L (≈ 38.1 µM)
MBC (Escherichia coli): 1.56 mg/L (≈ 4.75 µM)
MFC (Candida albicans): > 50 mg/L
MFC (Aspergillus niger): > 50 mg/L
CC50 [1]: > 82 mg/L
EC50 (Felid alphaherpesvirus 1): > 20 mg/L
EC50 (Feline coronavirus): > 20 mg/L
MCC [2]: 100 µg/mL
EC50 (Human alphaherpesvirus 1 [3]): > 20 mg/L
EC50 (Human alphaherpesvirus 2): > 20 mg/L
EC50 (Vaccinia virus): > 20 mg/L
EC50 [4]: > 20 mg/L
EC50 (Human alphaherpesvirus 1 [5]): > 20 mg/L
CC50 (HeLa): > 100 mg/L
MCC [6]: > 100 µg/mL
EC50 [7]: > 100 mg/L
EC50 [8]: > 100 mg/L
EC50 (Coxsackievirus B4 [9]): > 100 mg/L
EC50 (Coxsackievirus B4 [10]): > 100 mg/L
EC50 [11]: > 100 mg/L
EC50 [12]: > 100 mg/L
CC50 (MDCK): 14.1 mg/L (≈ 42.9 µM)
MCC [13]: ≥ 0.8 µg/mL
EC50 (Influenza A virus [14]): > 0.8 mg/L
EC50 (Influenza A virus [15]): > 0.8 mg/L
EC50 (Influenza A virus [16]): > 0.8 mg/L
EC50 (Influenza A virus [17]): > 0.8 mg/L
MCC [20]: > 100 µg/mL
EC50 (Human respirovirus 3): > 100 mg/L
EC50 [21]: > 100 mg/L
EC50 (Sindbis virus): > 100 mg/L
EC50 (Coxsackievirus B4 [22]): > 100 mg/L
EC50 (Punta Toro virus): > 100 mg/L

O=C(c1ccccc1)n1c(-c2ccc(S(=O)(=O)O)cc2)nc2ccccc21
MBC (Staphylococcus aureus): 12.5 mg/L (≈ 33 µM)
MBC (Bacillus subtilis): > 50 mg/L
MBC (Escherichia coli): 1.56 mg/L (≈ 4.12 µM)
MFC (Candida albicans): 50 mg/L (≈ 132 µM)
MFC (Aspergillus niger): > 50 mg/L
CC50 [1]: > 100 mg/L
EC50 (Felid alphaherpesvirus 1): > 100 mg/L
EC50 (Feline coronavirus): > 100 mg/L
MCC [2]: > 100 µg/mL
EC50 (Human alphaherpesvirus 1 [3]): > 100 mg/L
EC50 (Human alphaherpesvirus 2): > 100 mg/L
EC50 (Vaccinia virus): > 100 mg/L
EC50 [4]: > 100 mg/L
EC50 (Human alphaherpesvirus 1 [5]): > 100 mg/L
CC50 (HeLa): > 100 mg/L
MCC [6]: > 100 µg/mL
EC50 [7]: > 100 mg/L
EC50 [8]: > 100 mg/L
EC50 (Coxsackievirus B4 [9]): > 100 mg/L
EC50 (Coxsackievirus B4 [10]): > 100 mg/L
EC50 [11]: > 100 mg/L
EC50 [12]: > 100 mg/L
CC50 (MDCK): > 100 mg/L
MCC [13]: > 100 µg/mL
EC50 (Influenza A virus [16]): > 100 mg/L
EC50 (Influenza A virus [17]): > 100 mg/L
EC50 (Influenza B virus [18]): > 100 mg/L
EC50 (Influenza B virus [19]): > 100 mg/L
MCC [20]: > 100 µg/mL
EC50 (Human respirovirus 3): > 100 mg/L
EC50 [21]: > 100 mg/L
EC50 (Sindbis virus): > 100 mg/L
EC50 (Coxsackievirus B4 [22]): > 100 mg/L
EC50 (Punta Toro virus): > 100 mg/L
